Assay outcomes from PubChem BioAssay.
In the library only some 3.1% were active in any assay of this set; here they are far more common.
hERG rescue: hERG (human) protection from proarrhythmic block | 0.51% of 310,000 active | CHO-hERG, FluxOR thallium flux, dofetilide IC70 present | Q12809 | activation (rescue from dofetilide block), less the hit threshold, % at 10 µM;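 active = activation above the mean of controls blocked by dofetilide plus 5 SD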;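 also: thallium influx through hERG after potassium depolarization seen as dye fluorescence rise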
Target sequence (Q12809 whole entry, looked up): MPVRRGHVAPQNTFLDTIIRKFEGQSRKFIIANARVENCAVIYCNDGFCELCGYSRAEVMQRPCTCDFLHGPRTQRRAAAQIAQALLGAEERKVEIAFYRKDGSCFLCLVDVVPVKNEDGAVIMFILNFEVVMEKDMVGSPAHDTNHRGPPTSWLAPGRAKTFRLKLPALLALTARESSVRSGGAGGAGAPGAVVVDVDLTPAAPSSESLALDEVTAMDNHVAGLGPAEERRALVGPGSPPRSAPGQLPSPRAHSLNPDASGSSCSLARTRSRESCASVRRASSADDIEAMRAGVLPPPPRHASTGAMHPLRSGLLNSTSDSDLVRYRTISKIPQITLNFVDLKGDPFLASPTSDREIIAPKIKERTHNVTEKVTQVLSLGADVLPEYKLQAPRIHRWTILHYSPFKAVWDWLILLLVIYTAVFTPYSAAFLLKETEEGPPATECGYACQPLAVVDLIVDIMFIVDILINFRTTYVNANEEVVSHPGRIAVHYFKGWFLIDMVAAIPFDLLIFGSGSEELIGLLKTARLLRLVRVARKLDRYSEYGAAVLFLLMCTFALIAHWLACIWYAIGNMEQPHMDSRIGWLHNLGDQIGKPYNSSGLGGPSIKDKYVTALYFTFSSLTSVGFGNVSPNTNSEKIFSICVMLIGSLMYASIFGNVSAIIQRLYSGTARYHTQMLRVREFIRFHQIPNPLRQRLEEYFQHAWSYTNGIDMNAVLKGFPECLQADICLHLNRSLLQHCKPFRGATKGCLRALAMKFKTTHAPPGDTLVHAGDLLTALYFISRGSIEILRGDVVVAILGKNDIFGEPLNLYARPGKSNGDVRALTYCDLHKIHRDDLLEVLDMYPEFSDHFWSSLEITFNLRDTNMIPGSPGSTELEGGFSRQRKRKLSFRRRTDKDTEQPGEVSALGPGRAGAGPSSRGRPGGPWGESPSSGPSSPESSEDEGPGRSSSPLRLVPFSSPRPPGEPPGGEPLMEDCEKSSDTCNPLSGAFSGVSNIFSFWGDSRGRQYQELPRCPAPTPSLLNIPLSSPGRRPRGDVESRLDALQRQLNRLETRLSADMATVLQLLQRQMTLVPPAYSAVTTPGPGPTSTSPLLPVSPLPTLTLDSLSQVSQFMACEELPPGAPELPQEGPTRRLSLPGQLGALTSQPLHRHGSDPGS
KCNQ1 pot: potentiates or activates the human KCNQ1 potassium channel. P51787. CHO-K1 KCNQ1, thallium flux FluxOR fluorescence; hits give high values. B-score at 10 µM. 0.35% of 310,000 active. AID 2648;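 active = fluorescence ratio B-score, a plate-corrected score, at least three library SD, with initial intensity B-score within 5 SD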
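System: CHO-K1 cells stably expressing KCNQ1 / Medium: assay buffer for compound exposure, DMSO matched across wells / Reagent: thallium- and potassium-containing depolarizing buffer / Compound: one concentration, matched DMSO / Incubation: 20 min compound pretreatment at room temperature / Measured by: kinetic FluxOR fluorescence, 10 s baseline plus 110 s post-stimulus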
KCNK3 block: human KCNK3 channel inhibition, primary screen; CHO-KCNK3 thallium flux, FluxOR fluorescence; hits give low values; B-score at 10 µM; 0.84% of 340,000 active; AID 602410; O14649;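 active = B-score under library mean minus 4 SD, starting fluorescence ratio at most library mean plus 5 SD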;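 also: more negative B-score means stronger inhibition of thallium flux through KCNK3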
KCNK9 block: human KCNK9 channel inhibition | Q9NPC2 | HEK293 KCNK9, FluxOR thallium flux fluorescence; hits give low values | B-score at 10 µM | 1.2% of 310,000 active;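 active = ratio B-score over 3 SD below the library mean, with starting fluorescence within 5 SD of its mean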;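 also: negative B-score means less thallium flux so channel inhibition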
KCNQ1 inh: inhibitors of human KCNQ1 potassium channel; P51787; CHO-K1 KCNQ1, FluxOR thallium flux fluorescence; hits give high values; B-score at 10 µM; 1.3% of 310,000 active;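 active = compounds whose thallium flux B-score, printed positive for inhibition, exceeds three library SD while starting fluorescence stays within three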;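 also: channel opened by potassium depolarization with thallium stimulus after 20 min compound exposure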
KCNK9 block conf: human KCNK9 inhibitor confirmation | HEK293 KCNK9 cells, FluxOR thallium flux fluorescence | 43% of 4,900 active | inhibition, % at 10 µM | shares compounds with KCNK9 block;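 active = thallium signal inhibited by more than 5 SD of the compound-free buffer control wells, on both duplicate plates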;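 also: 0% = assay buffer control wells without compound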
Kir21 sel: mouse Kir2.1 off-target activity of KCNK9 modulators. shares compounds with KCNK9 block. Kir2.1 cells, FluxOR thallium flux fluorescence. inhibition, % at 10 µM. 4% of 4,900 active. AID 492993;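 active = thallium signal drop more than 5 SD beyond the mean of the no-compound control wells, seen in both duplicate plates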;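 also: signal is fluorescence rise after thallium addition divided by baseline fluorescence; plate controls were assay buffer only for no effect and full block by chlorpromazine control for full effect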
KCNK9 uninduced: second counter-screen for KCNK9 modulators: effect in non-induced cells; shares compounds with KCNK9 block; non-induced KCNK9-HEK293, FluxOR thallium flux; inhibition, % at 10 µM; 40% of 4,900 active; AID 492997;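 active = thallium signal drop beyond 5 SD of the untreated control mean, on both duplicate plates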;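 also: plate controls were buffer only IC0 wells for no effect and SID17386958 at its maximal inhibitory level for full effect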
An asterisk follows results filed as active.

Screening Cc1ccc(Cl)c(N/C=C/C(=O)c2ccccc2)c1 returned hERG rescue -1.0, KCNQ1 pot inactive, KCNK3 block inactive, KCNK9 block -14.8*, KCNQ1 inh inactive, KCNK9 block conf 70.0%*, Kir21 sel inactive and KCNK9 uninduced 38.5%*.
For CC/C(=N\NC(=S)Nc1cccc(C)c1)c1ccccc1 the results were hERG rescue 6.9*, KCNQ1 pot 12*, KCNK3 block inactive, KCNK9 block inactive, KCNQ1 inh inactive, KCNK9 block conf inactive, Kir21 sel inactive and KCNK9 uninduced inactive.
CCOCCOC(=O)COC(=O)c1ccccc1NC(=O)c1ccccc1 was read as hERG rescue -13.0, KCNQ1 pot inactive, KCNK3 block inactive, KCNK9 block inactive, KCNQ1 inh inactive, KCNK9 block conf inactive, Kir21 sel inactive and KCNK9 uninduced inactive.
`COc1ccc(NC(=O)c2cccs2)cc1C(=O)N1CCN(c2ccccc2)CC1` gave hERG rescue -10.4, KCNQ1 pot inactive, KCNK3 block inactive, KCNK9 block inactive and KCNQ1 inh inactive.
For O=C(O)CC(NC(=O)/C(=C/c1ccccc1)NC(=O)c1ccccc1)c1ccccc1 (stereo unspecified) the results were hERG rescue -5.1, KCNQ1 pot inactive, KCNK3 block inactive, KCNK9 block inactive and KCNQ1 inh inactive.
Screening Cc1ccc(/C=C2\SC(=S)N(C3CCS(=O)(=O)C3)C2=O)o1 (stereo unspecified) returned hERG rescue -15.5, KCNQ1 pot inactive, KCNK3 block inactive, KCNK9 block inactive and KCNQ1 inh inactive.
O=C(Nc1cccc(Cl)c1N1CCCC1)c1ccc(Br)o1 was read as hERG rescue -16.2, KCNQ1 pot inactive, KCNK3 block inactive, KCNK9 block -9.34*, KCNQ1 inh inactive, KCNK9 block conf 27.5%*, Kir21 sel inactive and KCNK9 uninduced 32.0%*.
Screening Cn1c(=O)c(C(=O)NCCc2ccccc2)c(O)c2ccccc21 returned hERG rescue -1.6, KCNQ1 pot inactive, KCNK3 block inactive, KCNK9 block inactive and KCNQ1 inh inactive.
Screening CC1CCN(c2ccccc2NC(=O)c2cc([N+](=O)[O-])ccc2N2CCOCC2)CC1 returned hERG rescue -12.6, KCNQ1 pot inactive, KCNK3 block inactive, KCNK9 block -9.82*, KCNQ1 inh 8*, KCNK9 block conf 30.5%*, Kir21 sel inactive and KCNK9 uninduced 30.0%*.
COC(=O)CSc1nc(-c2ccccc2)cc(-c2ccco2)c1C#N was read as hERG rescue -1.6, KCNQ1 pot inactive, KCNK3 block inactive, KCNK9 block -8.94*, KCNQ1 inh inactive, KCNK9 block conf 31.0%*, Kir21 sel inactive and KCNK9 uninduced 27.5%*.
Cc1ccc(-n2nnnc2SCC(=O)Nc2ncc(Cc3ccccc3Cl)s2)cc1 was read as hERG rescue -7.3, KCNQ1 pot inactive, KCNK3 block inactive, KCNK9 block inactive and KCNQ1 inh inactive.
For O=C(Nc1ccc(C(F)(F)F)cc1Cl)c1ccc(Cn2cc(Br)cn2)o1 the results were hERG rescue -1.7, KCNQ1 pot inactive, KCNK3 block inactive, KCNK9 block -12.3*, KCNQ1 inh inactive, KCNK9 block conf 37.0%*, Kir21 sel inactive and KCNK9 uninduced 45.5%*.
Cc1c(Nc2scc(-c3ccccc3)[n+]2-c2ccccc2)c(=O)n(-c2ccccc2)n1C was read as hERG rescue -21.4, KCNQ1 pot inactive, KCNK3 block inactive, KCNK9 block inactive and KCNQ1 inh inactive.
For C=C1CCC[C@]2(C)C[C@H]3OC(=O)C(CN(Cc4ccc(OC)c(OC)c4)CC(C)O)[C@H]3CC12 (stereo partly specified) the results were hERG rescue -7.0, KCNQ1 pot inactive, KCNK3 block inactive, KCNK9 block inactive and KCNQ1 inh inactive.
Screening CC(SC1=NCCS1)C(=O)Nc1nnc(-c2ccc(F)cc2)s1 (stereo unspecified) returned hERG rescue -7.2, KCNQ1 pot inactive, KCNK3 block inactive, KCNK9 block inactive and KCNQ1 inh inactive.
For O=C(COC(=O)c1ccc2ncsc2c1)Nc1ccccc1Br the results were KCNK3 block inactive.
Cc1nc(N2CCCCC2)c2c(C)c(C(=O)Nc3ccccc3C(F)(F)F)sc2n1 was read as hERG rescue -2.5, KCNQ1 pot inactive, KCNK3 block inactive, KCNK9 block inactive and KCNQ1 inh inactive.
`O=C(CSc1ncn[nH]1)N1N=C2/C(=C/c3ccccc3)CCCC2C1c1ccccc1` (stereo unspecified) gave hERG rescue -9.4, KCNQ1 pot inactive, KCNK3 block inactive, KCNK9 block -12.3*, KCNQ1 inh inactive, KCNK9 block conf 52.5%*, Kir21 sel inactive and KCNK9 uninduced 33.0%*.
Screening Cc1ccc(SCc2c(-c3ccccc3)nn(C)c2Cl)cc1 returned hERG rescue -4.6, KCNQ1 pot inactive, KCNK3 block inactive, KCNK9 block -8.51*, KCNQ1 inh 6*, KCNK9 block conf 42.5%*, Kir21 sel 33.5%* and KCNK9 uninduced 47.0%*.
For c1csc(-c2noc(COc3ccc4c(c3)CCCC4)n2)c1 the results were hERG rescue -16.0, KCNQ1 pot inactive, KCNK3 block inactive, KCNK9 block inactive, KCNQ1 inh inactive, KCNK9 block conf inactive, Kir21 sel inactive and KCNK9 uninduced inactive.
For CCc1ccc(/C=C2\SC(=S)N(CCCC(=O)Nc3ccccc3C(=O)O)C2=O)cc1 the results were hERG rescue -9.3, KCNQ1 pot inactive, KCNK3 block inactive, KCNK9 block inactive, KCNQ1 inh inactive, KCNK9 block conf inactive, Kir21 sel inactive and KCNK9 uninduced inactive.
For O=C([C@@H]1CCCN1C(=O)c1cccs1)N1CCN(S(=O)(=O)c2cccc(F)c2)CC1 the results were KCNK3 block inactive.
For COc1ccc2oc(C(=O)OCC(=O)N(CCC#N)c3ccccc3)c(C)c2c1 the results were hERG rescue -6.5, KCNQ1 pot inactive, KCNK3 block inactive, KCNK9 block inactive and KCNQ1 inh inactive.
